Screens as filed in PubChem BioAssay.
An excerpt weighted towards active compounds, which were near 1.9% of everything screened.
pCIP destab: lowers stability of the mouse p/CIP coactivator protein; Q05BA5; F442A p/CIP-EGFP cells, EGFP fluorescence, 16 h; decrease of EGFP signal, % at 10 µM; hit rate 0.01% among 290,000; AID 1984;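 active = EGFP signal decrease of at least 30% at 10 µM or well 3 SD below plate mean, unless failing retest; inactive = the rest, including hits failing retest or dose response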
p47phox inh: p47phox (human) inhibition; p47phox/p22phox peptide binding, fluorescence polarization, 2 h; inhibition, % at 24.7 µM; hit rate 0.53% among 220,000;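 active = inhibition above about 30%, limit read from the data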;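 also: 0% = p47phox with labelled peptide and 100% = labelled peptide alone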
Dynein transport: dynein cargo transport inhibition | 3617.4 mouse cells, GR-EGFP nuclear translocation imaging; test concentration mostly 20 µM; stimulated with dexamethasone, 1 µM; stronger effect = lower value | z-score, hits read low | hit rate 0.47% among 220,000 | AID 1381;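 active = plate z-score of nuclear minus cytoplasmic receptor signal below a set negative limit, without overly bright fluorescence or cell loss, cut at about -3.5 in these data, passing the limit was not always enough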;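 also: z-score of nuclear minus cytoplasmic ring GR-EGFP intensity difference per well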
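Also added – dexamethasone, 1.0 µM final · Buffer or medium – tet-free, stripped-serum medium · Schedule – induction 48 h, compound 1 h, agonist 30 min · Detection – formaldehyde fixation, Hoechst nuclear stain, 10x automated fluorescence imaging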
RAM network inh: inhibitors of the yeast RAM network; AID 868; hit rate 1.8% among 190,000; S. cerevisiae dse1pr::URA3 reporter, 5-FOA growth OD615, 2 d; analog-sensitive cbk1-as2 kinase mutant strain; inhibition, % at 50 µM;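 active = inhibition above a set limit, 3 SD over mean compound inhibition, cut at about 8.4% in these data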;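 also: 0% = DMSO-only wells with no growth and 100% = 10 µM 1-NA-PP1 full growth; inhibition rescues growth on 5-FOA so higher OD means more RAM inhibition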
* = called active by the depositor; nt = no result shown; + = active, no number.

SMILES	pCIP destab	p47phox inh	Dynein transport	RAM network inh
Cc1ccc(C(O)c2nc3ccccc3n2C(C)C)cc1 (stereo not drawn)	-5.9	70.8*	-0.217	1.1
Cn1c(=O)c2c(nc3n2CC(COc2ccccc2)O3)n(C)c1=O (stereo not drawn)	10.6	nt	nt	nt
CC(C)C(NC(=O)C12CC3CC(CC(C3)C1)C2)C(=O)N/N=C/C1=C(N2CCOCC2)C(=C\c2cccc([N+](=O)[O-])c2)/CC1 (stereo not drawn)	-2.2	5.2	0.756	9.6*
CC(=O)Oc1cccc(NC(=O)c2cccc(C(=O)Nc3cccc(OC(C)=O)c3)c2)c1	11.2	nt	nt	nt
Cc1ccc(C(=O)N2CCCCC2)cc1S(=O)(=O)N1CCCC1	-11.3	nt	nt	nt
O=C(c1ccc(COc2c(F)c(F)c(F)c(F)c2F)o1)N1CCOCC1	9.1	-6.6	-0.0035	1.6
Cc1oc2c(cc(NS(=O)(=O)c3ccc4c5c(cccc35)C(=O)N4)c3ccccc32)c1C(=O)OC(C)C	-6.1	-79.6	-0.916	9.2*
CC(NC(=O)c1cc2c(s1)CS(=O)(=O)C2)c1ccccc1 (stereo not drawn)	-3.9	nt	nt	nt
CC1(C)Cc2c(C#N)c(N)sc(=S)c2CS1	1.9	51.6*	-0.72	0.3
O=C(N=Nc1ccc(NOC(=O)c2ccccc2Br)cc1)c1ccccc1O	-0.5	18.4	-0.518	11.0*
CCOc1ccc(NC(c2ccccn2)c2oc(CO)cc(=O)c2O)cc1 (stereo not drawn)	-15.4	47.8*	-0.57	-0.9
Cc1nc(N2CCCCC2)c(C#N)c(C)c1[N+](=O)[O-]	-17.1	10.1	-0.0318	-0.6
COc1cc(/C=C/C(=O)OCC(=O)Nc2ccc(NC(C)=O)cc2)cc(S(=O)(=O)N2CCc3ccccc32)c1OC	8.8	-41.1	0.533	10.3*
Cc1nc(-c2ccccc2)sc1C(=O)O	-6.7	-0.9	-0.27	0.2
COc1ccccc1N(C(=O)Cn1nnc(-c2ccc(C)o2)n1)C(C(=O)NC1CCCC1)c1ccncc1 (stereo not drawn)	-4.2	nt	nt	nt
COc1ccc(-n2c(SCC#N)nnc2-c2ccc(NS(=O)(=O)c3ccc(C)cc3)cc2)cc1	-9.0	-12.6	-0.494	8.5*
COc1ccccc1NC(=O)Nc1ccc(Cl)c(S(=O)(=O)Nc2ccccc2OC)c1	9.9	-25.9	-0.236	8.4*
O=C(COc1ccccc1)NCC(=O)NC1=NCCS1	1.8	-13.5	-0.762	0.1
O=C(CN1CCCCC1)NC(=O)NCc1ccccc1	0.5	-11.8	-0.852	0.7
CN(C)/C=C/C1=C([N+](=O)[O-])C(c2cccc([N+](=O)[O-])c2)NC(=O)N1 (stereo not drawn)	0.3	-9.1	-1.52	nt
COc1cc2c(cc1OC)C1(Nc3c-2c(C)nn3-c2ccccc2)C(=O)Nc2ccccc21 (stereo not drawn)	-13.0	-21.6	1.42	9.3*
COc1ccc(O[C@H]2C=C[C@@H](c3ccccc3)O[C@@H]2COC(=O)CC/C(C)=N/O[C@@H](C)c2cn([C@H](CO)Cc3ccccc3)nn2)cc1	-4.4	-0.4	0.474	10.6*
Cc1ccc(OCc2cc(C(=O)NCC(C)(C)N3CCOCC3)no2)cc1C	3.9	nt	nt	nt
CCN(CC)S(=O)(=O)c1ccc(C)c(C(=O)Oc2cccc(-c3cnc4ccccc4n3)c2)c1	-5.0	-9.3	-0.495	9.3*
CCN(CC1CCCN(CCc2cccc(OC)c2)C1)C(=O)c1ccoc1 (stereo not drawn)	-1.5	nt	nt	nt
SMILES	pCIP destab	p47phox inh	Dynein transport	RAM network inh
COc1ccc(-c2nnc(-c3cc4c(ccc5ccccc54)oc3=O)o2)cc1	5.1	31.6*	2.39	5.6
CC(=O)C1=C(O)C(=O)N(c2cccc(Br)c2)C1c1ccccc1Cl (stereo not drawn)	-2.9	nt	nt	nt
CCCOC(=O)c1ccc(Oc2c(-c3ccc(OC)cc3O)n[nH]c2C)cc1	6.1	-6.4	-0.546	10.4*
Cc1cc(NC(=O)CSc2nc3c([nH]c4ccccc43)c(=O)n2-c2ccccc2F)no1	13.1	nt	nt	nt
Cc1nn(CC(=O)Nc2ccc3c(c2)oc2ccccc23)c(=O)c2ccccc12	-2.4	38.6*	-0.0733	1.3
Cc1ccc(C(=O)N/C(=C\c2cccc([N+](=O)[O-])c2)C(=O)NC(Cc2ccccc2)C(=O)O)cc1 (stereo not drawn)	1.7	nt	nt	nt
Cc1cc(N(C)Cc2ccccc2)nc2cc(O)ccc12	3.4	nt	nt	nt
CCOc1ccc(N(CC(=O)Nc2ccc(OC)cc2OC)S(=O)(=O)c2c(C)[nH]c(=O)[nH]c2=O)cc1	-9.3	nt	nt	nt
O=C(c1ccc(C(F)(F)F)cc1)N1CCC(=O)N(C(COCc2ccc(Cl)cc2)Cc2ccccc2)CC1 (stereo not drawn)	6.6	-9.7	-0.265	9.8*
COc1cccc(-c2nn(C)c3sc(C(=O)NCc4ccc(C)o4)cc23)c1	-2.6	-32.8	-2.14	10.6*
COc1ccccc1CN1CCC(n2nccc2NC(=O)CCc2ccccc2)CC1	-5.1	nt	nt	nt
O=C(Nc1cccc(F)c1)c1cc(S(=O)(=O)NCCC2=CCCCC2)ccc1F	4.2	-7.3	-0.185	10.9*
COc1ccc(NC(=O)Cn2nnc(-c3ccccc3NS(=O)(=O)c3ccc(OC)cc3)n2)cc1	1.4	-22.1	-0.151	9.5*
Cc1c(Cl)cccc1N1CC(C(=O)Nc2nccs2)CC1=O (stereo not drawn)	-1.7	+	-0.154	2.3
COCc1cc(Sc2ccc(Cl)cc2)nc(C)n1	11.5	-10.2	-0.728	1.2
Cc1cccc(-c2noc(CN(C)S(=O)(=O)c3cc(Cl)ccc3Cl)n2)c1	-10.8	-22.0	1.25	8.6*
CCCCSc1nc(NCc2ccco2)c2c3c(sc2n1)COC(C)(C)C3	0.3	-69.7	-0.611	10.1*
CCCCN(CC)S(=O)(=O)c1ccc(C(=O)Nc2nnc(-c3cccs3)o2)cc1	-4.8	-6.4	-0.67	8.6*
O=c1[nH]c(CS(=O)(=O)c2ccccc2)nc2ccccc12	-7.2	1.3	0.248	2.2
O=C(NCCOc1ccccc1)c1ccccc1[N+](=O)[O-]	3.9	2.6	-0.654	-1.0
Cc1[nH]c2ccccc2c1/C=N/Nc1ccccc1[N+](=O)[O-]	13.8	-3.0	-1.42	8.8*
Cc1occc1C(=O)N1CCCC(CO)(Cc2ccc(F)cc2F)C1 (stereo not drawn)	-6.5	nt	nt	nt
CCOc1ccc(N2CC(C(=O)NCCc3ccc(S(N)(=O)=O)cc3)CC2=O)cc1 (stereo not drawn)	2.3	nt	nt	nt
CCOC(=O)c1c(-c2ccc(C)o2)csc1NC(=O)CSc1nnc(C)s1	0.5	-32.2	-1.38	11.0*
CCOC(=O)c1c(NC(=O)CSc2nnc(C)s2)sc2c1CCC(C)C2 (stereo not drawn)	1.0	-21.1	0.459	8.9*
SMILES	pCIP destab	p47phox inh	Dynein transport	RAM network inh
Cc1ccc(OCc2nnc(SC(C)C(=O)O)n2-c2ccccc2)cc1 (stereo not drawn)	-6.7	nt	nt	nt
CCOc1ccccc1C(=O)Nc1ccccc1-c1ccccc1	-5.2	-0.3	0.839	9.6*
CCCCNC(=S)N(Cc1ccco1)Cc1cc2cc3c(cc2[nH]c1=O)OCCO3	1.3	-28.6	0.623	8.5*
COC(=O)C1=CN(Cc2cccs2)C=C(C(=O)OC)C1c1ccc(OC)cc1OC	-27.8	-8.6	-0.499	2.4
O=C(COC(=O)Cc1ccc(S(=O)(=O)N2CCCCC2)s1)Nc1ccc2c(c1)OCO2	-7.3	-34.1	-0.936	9.4*
C#CCNc1c2c(nc3ncnn13)CC(C)CC2 (stereo not drawn)	-10.2	-3.2	0.897	nt
